# Most compounds without a hit are left out; they make up all but 3% or so of the library.
# aDG glyco act = increases alpha dystroglycan glycosylation; Pro5-aDG cells, alpha-DG glycosylation AlphaScreen (IIH6); 0% Pro5, 100% B10-LARGE cell signal; AID 624168; activation, % at 10 µM; 360,000 tested, 0.22% active;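 active = activation of at least 8% versus controls, or a plate z-score of at least 8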;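 also: Pro5 are CHO cells carrying HIG-tagged alpha-DG that lacks glycosylation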
# NR3A LBD binder = NR3A (human) ligand-binding domain modulation. NR3A LBD differential scanning fluorimetry, Tm shift; 0% = protein alone, 100% = glycine-bound protein. Tm shift relative to glycine control, % at 25 µM. 340,000 tested, 2.5% active. AID 1259313;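 active = melting temperature shift of at least 10% of the positive control shift, at one fixed dose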
# GC-B act = GC-B (human) receptor activation; AID 1920062; activation, % at 10 µM; HEK293-GC-B cells, CNP EC30, cGMP TR-FRET; 0% at EC30 CNP, 100% saturating CNP; 370,000 tested, 0.11% active;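 active = activation at 10 µM reaching about 35% in either raw or pattern-adjusted values, limit read from the data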
# Target sequence (P20594 whole entry, looked up): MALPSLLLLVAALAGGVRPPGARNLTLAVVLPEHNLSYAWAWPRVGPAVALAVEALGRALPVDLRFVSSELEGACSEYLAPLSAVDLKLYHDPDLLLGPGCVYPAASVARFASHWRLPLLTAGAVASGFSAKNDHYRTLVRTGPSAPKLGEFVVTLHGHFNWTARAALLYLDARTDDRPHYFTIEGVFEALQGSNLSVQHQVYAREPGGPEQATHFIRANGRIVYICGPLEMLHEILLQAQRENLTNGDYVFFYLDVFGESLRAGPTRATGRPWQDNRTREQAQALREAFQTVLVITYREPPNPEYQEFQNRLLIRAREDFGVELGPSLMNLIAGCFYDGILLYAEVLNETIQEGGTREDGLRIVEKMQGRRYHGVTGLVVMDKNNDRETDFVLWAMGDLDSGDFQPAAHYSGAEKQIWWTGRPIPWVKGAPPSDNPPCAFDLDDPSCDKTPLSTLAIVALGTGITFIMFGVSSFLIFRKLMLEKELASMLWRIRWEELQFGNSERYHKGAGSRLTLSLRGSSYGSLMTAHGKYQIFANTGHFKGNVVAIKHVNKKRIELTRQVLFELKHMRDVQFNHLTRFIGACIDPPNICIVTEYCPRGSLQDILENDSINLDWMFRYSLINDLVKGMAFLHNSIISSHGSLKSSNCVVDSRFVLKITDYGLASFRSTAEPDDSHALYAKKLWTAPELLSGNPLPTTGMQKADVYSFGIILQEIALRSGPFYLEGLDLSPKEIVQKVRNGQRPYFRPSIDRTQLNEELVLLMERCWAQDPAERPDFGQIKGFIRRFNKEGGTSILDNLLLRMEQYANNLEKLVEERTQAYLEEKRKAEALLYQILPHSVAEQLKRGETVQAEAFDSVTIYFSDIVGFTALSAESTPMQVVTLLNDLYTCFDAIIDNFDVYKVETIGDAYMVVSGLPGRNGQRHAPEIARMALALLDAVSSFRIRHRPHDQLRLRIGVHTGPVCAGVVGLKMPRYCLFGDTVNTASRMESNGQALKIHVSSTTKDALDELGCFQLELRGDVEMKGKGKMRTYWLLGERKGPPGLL
# Lipid droplet = hepatic lipid droplet formation modulation; AML12 mouse hepatocytes, oleate lipid droplets, BODIPY imaging; inhibition, % at 6.5 µM; 240,000 tested, 0.4% active; AID 1656;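 active = lipid droplet intensity inhibited by at least 50%, with more than 500 cells counted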
#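 Material – mouse AML12 hepatocyte cell line, fixed after treatment · Compound dosing – one dose, 6.5 µM compound · Times – compound with oleate, overnight · Measured by – Image-based BODIPY and DAPI two-channel analysis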
# GC-A act = GC-A (human) enzyme activation; P16066; HEK293 GC-A cells, cGMP TR-FRET, EC30 ANP; 0% at EC30 ANP, 100% saturating ANP; activation, % at 10 µM; 370,000 tested, 0.14% active; AID 1671463; in the data active = activation above about 40%
# GASC-1 inh = blocks human GASC-1 demethylase activity. Q9H3R0. GST-JMJD2C(1-420) H3K9me3 demethylation, DELFIA europium. inhibition, % at 2.35 µM. 330,000 tested, 0.069% active. AID 2099;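 active = more than half of a compound's replicate wells show inhibition beyond 50%, single wells judged on their own value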;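 also: signal counts dimethyl H3K9 product captured on neutravidin plate; 0% = median of DMSO wells and 100% = 0.3 times that DMSO median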
# Active calls of the source: *; / = not tested or not shown.
SMILES,aDG glyco act,NR3A LBD binder,GC-B act,Lipid droplet,GC-A act,GASC-1 inh
CCn1c(SCC(=O)Nc2ccc(C(C)C)cc2)nnc1-c1ccc(C(C)(C)C)cc1,/,/,7,/,2,/
O=C(/C=C/c1ccc(S(=O)(=O)N2CCOCC2)cc1)Nc1cc(F)ccc1F,0,32*,2,/,-5,3
N#C/C(=N\Nc1cccc([N+](=O)[O-])c1)C(=O)c1ccc(Br)cc1,0,29*,-2,-26,16,-2
C=C(C)CNC(=S)NNC(=O)CCn1c2ccc(Cl)cc2c2cc(Cl)ccc21,0,27*,-8,0,-14,-5
COCCN(C(=O)COC(=O)c1ccccc1Nc1ccccc1)c1c(N)n(Cc2ccccc2)c(=O)[nH]c1=O,0,19*,-7,/,-10,4
Cn1c(=O)c2c(ncn2CC(=O)OCCCC(=O)c2ccc(Br)cc2)n(C)c1=O,2,18*,1,/,1,-3
COc1ccc(-c2csc(-c3ccc(O)cc3)n2)cc1,0,24*,-7,-5,-6,-14
COc1ccc(CCNC(=O)CCOc2ccc(C)cc2)cc1OC,0,-1,3,7,5,-30
CCOC(=O)c1sc(NC(=O)c2c(CC)noc2C)nc1C,0,19*,1,/,-2,0
CCN(CC)CCN=c1c(C)nc(C#N)c(N)n1O,0,/,3,/,-6,/
CCc1nnc(NC(=O)Nc2ccc(Cl)cc2)s1,0,-1,0,10,4,-11
CN(C)S(=O)(=O)c1cccc(C(=O)N/N=C\c2ccccc2)c1,/,/,-2,/,-2,/
COC(=O)[C@]1(C)N[C@H](CN(C)C(=O)Nc2ccc(F)cc2)[C@@H]2C(=O)N(C)C(=O)[C@@H]21,0,1,6,/,4,37
COCCN(Cc1nc2ccccc2c(=O)[nH]1)C(=O)COc1ccccc1-c1ccccc1,0,13*,0,/,-4,/
Cc1ccc2[nH]c3nc(N/N=C/c4cccc(O)c4)nnc3c2c1,0,10*,2,-2,-6,-5
CCOCC(=O)OCC(=O)NC12CC3CC(CC(C3)C1)C2,0,-2,1,3,2,-19
CC(=O)Nc1ccc(S(=O)(=O)Nc2cc(C)c(-n3nc4ccccc4n3)cc2O)cc1,0,10*,-5,2,-7,14
CC(COc1cccc(C(F)(F)F)c1)CN1CCC(C(O)(c2ccccc2)c2ccccc2)CC1 (stereo unspecified),/,/,2,/,-12,/
O=C(C1CCCN(S(=O)(=O)c2ccc([N+](=O)[O-])cc2)C1)N1CCN(Cc2ccccc2)CC1 (stereo unspecified),/,/,-7,/,1,/
COC(=O)c1cc(-c2ccc(-c3ccccc3)c(F)c2)c(=O)n2c1CCC2,/,/,-6,/,3,/
O=C(CCN1CCN(c2ccccc2F)CC1)c1ccc(Br)cc1,1,8,/,/,/,-3
O=C(Nc1ccc(S(=O)(=O)N2CCOCC2)cc1)c1ccc(Cl)c([N+](=O)[O-])c1,0,35*,1,/,7,/
O=C(N/N=C/c1cc2c(cc1Br)OCO2)c1ccccn1,0,-1,-6,-13,-7,3
Cc1cccc2cc3c(N)c(C(=O)N4CCc5ccccc54)sc3nc12,1,8,-3,21,-5,-11
Cc1ccc2c(Cl)cc(Cl)c(OCC(=O)Nc3cccc(S(N)(=O)=O)c3)c2n1,0,11*,20,-3,12,-27
SMILES,aDG glyco act,NR3A LBD binder,GC-B act,Lipid droplet,GC-A act,GASC-1 inh
C#CCOCCOCCOCCNc1nc(N2CCN(C(=O)[C@H]([C@@H](C)CC)n3cc(CCCCN)nn3)CC2)nc(N2CCN(C(=O)[C@H](C)n3cc(CCC(=O)O)nn3)CC2)n1,0,-1,53*,-3,3,-10
COc1c(C(=O)Nc2nccs2)ccc2ccccc12,0,-3,0,0,2,-6
COc1ccc(N=C2NN=C(c3c(C)[nH]c4ccccc34)CS2)cc1,-1,-14,-5,-11,-2,-4
COc1ccc(Nc2nc(-c3c[nH]c4ccccc34)cs2)cc1,2,3,-2,4,3,-6
CSc1nc(N)nc2c1ncn2CC(=O)N[C@H](CO)Cc1c[nH]c2ccccc12,0,4,-2,/,2,34
CCN(CC)S(=O)(=O)c1cc([N+](=O)[O-])ccc1NNC(=O)Nc1ccc(Cl)c(Cl)c1,0,18*,7,-26,4,-1

# Compound activity (PubChem BioAssay)
